{"source": "ChEMBL document CHEMBL5653622", "about": "(Oncotarget, 2016)", "key": {"HT-29 [1]": {"tested_on": "HT-29", "assay": "Induction of cell cycle arrest in human HT-29 cells assessed as accumulation of cells at S phase at 0.5 uM incubated for 24 hrs by BrdU and PI staining based flow cytometry analysis", "assay_type": "functional", "outline": "(§1)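 HT29 cells exposed for 24h, stained with bromodeoxyuridine and propidium iodide, and cell-cycle distribution measured by flow cytometry.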"}, "[2]": {"assay": "Cmax in BALB/C mouse spleen at 10 mg/kg, po by LC/MS-MS analysis", "assay_type": "ADME, organism-based", "outline": "(§2)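 Female BALB/c mice received a single 10mg/kg bolus i.v. or p.o. Plasma (and spleen homogenate) extracted with methanol containing internal standards. Concentrations were measured by LC/MS-MS and PK parameters calculated with modelling software.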"}, "[3]": {"assay": "Toxicity in CRTac:Ncr-Fox1 mouse xenografted with human Calu-6 cells assessed as body weight at 150 mg/kg, po administered for 3 days in presence of gemcitabine relative to control", "assay_type": "organism-based", "conditions": "in vivo, 72 h, time 3 day"}, "[4]": {"biological_target": "Serine/threonine-protein kinase BRSK1 (Homo sapiens) (UniProt Q8TDC3)", "sequence (Q8TDC3 whole entry)": "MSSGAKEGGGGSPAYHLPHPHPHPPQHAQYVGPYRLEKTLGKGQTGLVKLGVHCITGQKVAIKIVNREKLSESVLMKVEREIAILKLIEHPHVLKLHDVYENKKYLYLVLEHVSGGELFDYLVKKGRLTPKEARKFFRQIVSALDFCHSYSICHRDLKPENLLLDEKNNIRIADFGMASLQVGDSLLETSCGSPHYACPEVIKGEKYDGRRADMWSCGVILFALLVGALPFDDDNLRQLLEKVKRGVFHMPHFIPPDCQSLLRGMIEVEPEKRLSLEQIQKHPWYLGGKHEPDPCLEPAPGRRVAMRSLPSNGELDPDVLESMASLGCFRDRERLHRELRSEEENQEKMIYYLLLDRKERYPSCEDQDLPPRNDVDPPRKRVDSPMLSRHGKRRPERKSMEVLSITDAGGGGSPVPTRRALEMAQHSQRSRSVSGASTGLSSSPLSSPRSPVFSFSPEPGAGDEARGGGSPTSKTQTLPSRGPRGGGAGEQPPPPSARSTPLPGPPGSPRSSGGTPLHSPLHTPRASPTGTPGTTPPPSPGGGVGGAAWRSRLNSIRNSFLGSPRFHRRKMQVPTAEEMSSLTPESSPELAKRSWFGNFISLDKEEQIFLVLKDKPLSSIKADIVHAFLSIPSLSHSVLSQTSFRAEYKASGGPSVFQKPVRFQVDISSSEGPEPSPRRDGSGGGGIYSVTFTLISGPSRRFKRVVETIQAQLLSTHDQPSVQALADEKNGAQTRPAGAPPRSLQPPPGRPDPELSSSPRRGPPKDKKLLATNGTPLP", "assay": "Inhibition of human BRSK1 at 10 uM in presence of ATP by radiometric kinase assay relative to control"}, "[5]": {"biological_target": "Mitogen-activated protein kinase 13 (Homo sapiens) (UniProt O15264)", "assay": "Inhibition of human p38d MAPK assessed as remaining activity at 10 uM in presence of ATP by radiometric kinase assay relative to control"}, "[6]": {"biological_target": "Maternal embryonic leucine zipper kinase (Homo sapiens) (UniProt Q14680)", "sequence (Q14680 whole entry, looked up)": "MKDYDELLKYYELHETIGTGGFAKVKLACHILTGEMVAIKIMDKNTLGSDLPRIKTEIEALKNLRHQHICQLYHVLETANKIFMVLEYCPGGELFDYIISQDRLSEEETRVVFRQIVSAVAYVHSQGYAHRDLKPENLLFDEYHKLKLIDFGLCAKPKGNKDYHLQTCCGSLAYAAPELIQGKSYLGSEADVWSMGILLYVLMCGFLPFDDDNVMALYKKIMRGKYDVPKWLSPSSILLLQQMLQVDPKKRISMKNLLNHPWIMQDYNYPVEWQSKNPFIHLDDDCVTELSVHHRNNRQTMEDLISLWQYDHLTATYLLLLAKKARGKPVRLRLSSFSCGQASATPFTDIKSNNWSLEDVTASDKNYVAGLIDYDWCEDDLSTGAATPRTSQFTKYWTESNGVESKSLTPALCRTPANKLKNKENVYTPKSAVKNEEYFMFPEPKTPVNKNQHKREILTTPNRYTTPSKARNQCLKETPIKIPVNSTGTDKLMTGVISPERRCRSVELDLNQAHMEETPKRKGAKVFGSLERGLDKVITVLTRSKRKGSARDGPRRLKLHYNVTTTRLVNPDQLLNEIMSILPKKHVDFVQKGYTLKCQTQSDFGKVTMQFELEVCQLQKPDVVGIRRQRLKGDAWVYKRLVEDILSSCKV", "assay": "Inhibition of human MELK assessed as remaining activity at 10 uM in presence of ATP by radiometric kinase assay relative to control"}, "[7]": {"biological_target": "Serine/threonine-protein kinase Nek2 (Homo sapiens) (UniProt P51955)", "assay": "Inhibition of human NEK2a assessed as remaining activity at 10 uM in presence of ATP by radiometric kinase assay relative to control"}, "[8]": {"biological_target": "Interleukin-1 receptor-associated kinase 1 (Homo sapiens) (UniProt P51617)", "sequence (P51617 whole entry, looked up)": "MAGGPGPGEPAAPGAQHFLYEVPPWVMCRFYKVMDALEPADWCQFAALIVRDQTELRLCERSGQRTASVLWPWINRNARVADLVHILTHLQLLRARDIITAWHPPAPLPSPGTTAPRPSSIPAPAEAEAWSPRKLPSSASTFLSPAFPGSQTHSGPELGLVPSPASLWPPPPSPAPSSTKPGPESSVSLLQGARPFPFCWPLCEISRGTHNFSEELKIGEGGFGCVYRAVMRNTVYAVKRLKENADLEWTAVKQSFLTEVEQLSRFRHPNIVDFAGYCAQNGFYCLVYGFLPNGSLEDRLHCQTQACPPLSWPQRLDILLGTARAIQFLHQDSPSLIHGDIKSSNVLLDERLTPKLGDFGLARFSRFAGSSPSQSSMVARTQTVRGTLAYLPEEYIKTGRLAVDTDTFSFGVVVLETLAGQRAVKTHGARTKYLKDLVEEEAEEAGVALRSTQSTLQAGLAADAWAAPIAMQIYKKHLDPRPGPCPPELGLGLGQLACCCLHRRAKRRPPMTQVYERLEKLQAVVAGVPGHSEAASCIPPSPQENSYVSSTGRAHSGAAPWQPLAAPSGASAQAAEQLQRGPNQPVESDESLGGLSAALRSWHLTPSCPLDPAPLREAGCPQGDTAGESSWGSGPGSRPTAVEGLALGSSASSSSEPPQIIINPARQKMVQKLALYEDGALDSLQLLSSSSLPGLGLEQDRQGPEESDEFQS", "assay": "Inhibition of human IRAK1 assessed as remaining activity at 10 uM in presence of ATP by radiometric kinase assay relative to control"}, "[9]": {"biological_target": "NUAK family SNF1-like kinase 1 (Homo sapiens, UniProt O60285)", "assay": "Inhibition of human NUAK1 by FRET based Z-LYTE kinase assay"}, "[10]": {"biological_target": "Serine/threonine-protein kinase PAK 5 (Homo sapiens) (UniProt Q9P286)", "sequence (Q9P286 whole entry, looked up)": "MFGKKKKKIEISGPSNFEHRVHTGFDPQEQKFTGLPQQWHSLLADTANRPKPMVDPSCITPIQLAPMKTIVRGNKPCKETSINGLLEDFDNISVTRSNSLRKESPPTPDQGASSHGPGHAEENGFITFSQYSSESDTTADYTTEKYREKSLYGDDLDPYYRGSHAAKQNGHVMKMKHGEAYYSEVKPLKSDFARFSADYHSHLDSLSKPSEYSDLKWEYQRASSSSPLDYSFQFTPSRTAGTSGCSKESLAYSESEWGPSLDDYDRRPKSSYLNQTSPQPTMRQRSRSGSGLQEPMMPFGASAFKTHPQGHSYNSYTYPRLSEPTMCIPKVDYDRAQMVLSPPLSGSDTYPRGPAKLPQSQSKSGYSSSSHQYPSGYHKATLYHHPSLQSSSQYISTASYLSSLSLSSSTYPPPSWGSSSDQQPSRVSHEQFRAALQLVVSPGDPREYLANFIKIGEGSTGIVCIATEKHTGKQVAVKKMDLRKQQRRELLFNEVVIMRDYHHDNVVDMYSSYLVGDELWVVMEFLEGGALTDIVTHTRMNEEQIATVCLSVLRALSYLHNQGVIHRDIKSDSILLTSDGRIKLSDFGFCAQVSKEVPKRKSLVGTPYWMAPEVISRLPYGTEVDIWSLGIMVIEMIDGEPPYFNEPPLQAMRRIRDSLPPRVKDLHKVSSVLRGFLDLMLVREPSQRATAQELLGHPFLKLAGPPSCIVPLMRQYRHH", "assay": "Inhibition of human PAK5 assessed as remaining activity at 10 uM in presence of ATP by radiometric kinase assay relative to control"}, "[11]": {"assay": "Cmax in BALB/C mouse plasma at 10 mg/kg, po by LC/MS-MS analysis", "assay_type": "ADME, organism-based", "outline": "as §2"}, "[12]": {"biological_target": "Misshapen-like kinase 1 (Homo sapiens) (UniProt Q8N4C8)", "assay": "Inhibition of human MINK1 assessed as remaining activity at 10 uM in presence of ATP by radiometric kinase assay relative to control"}, "[13]": {"biological_target": "Serine/threonine-protein kinase D1 (Homo sapiens, UniProt Q15139)", "assay": "Inhibition of PRKD1 (unknown origin) by 33P radiometric kinase assay"}, "HT-29 [14]": {"tested_on": "HT-29", "assay": "Induction of cell cycle arrest in etoposide induced human HT-29 cells assessed as increase in accumulation of cells at S phase at 1 to 5 uM incubated for 24 hrs by BrdU and PI staining based flow cytometry analysis", "assay_type": "functional", "conditions": "dose 1-5 µM", "outline": "as §1"}, "[15]": {"biological_target": "MAP/microtubule affinity-regulating kinase 4 (Homo sapiens) (UniProt Q96L34)", "sequence (Q96L34 whole entry)": "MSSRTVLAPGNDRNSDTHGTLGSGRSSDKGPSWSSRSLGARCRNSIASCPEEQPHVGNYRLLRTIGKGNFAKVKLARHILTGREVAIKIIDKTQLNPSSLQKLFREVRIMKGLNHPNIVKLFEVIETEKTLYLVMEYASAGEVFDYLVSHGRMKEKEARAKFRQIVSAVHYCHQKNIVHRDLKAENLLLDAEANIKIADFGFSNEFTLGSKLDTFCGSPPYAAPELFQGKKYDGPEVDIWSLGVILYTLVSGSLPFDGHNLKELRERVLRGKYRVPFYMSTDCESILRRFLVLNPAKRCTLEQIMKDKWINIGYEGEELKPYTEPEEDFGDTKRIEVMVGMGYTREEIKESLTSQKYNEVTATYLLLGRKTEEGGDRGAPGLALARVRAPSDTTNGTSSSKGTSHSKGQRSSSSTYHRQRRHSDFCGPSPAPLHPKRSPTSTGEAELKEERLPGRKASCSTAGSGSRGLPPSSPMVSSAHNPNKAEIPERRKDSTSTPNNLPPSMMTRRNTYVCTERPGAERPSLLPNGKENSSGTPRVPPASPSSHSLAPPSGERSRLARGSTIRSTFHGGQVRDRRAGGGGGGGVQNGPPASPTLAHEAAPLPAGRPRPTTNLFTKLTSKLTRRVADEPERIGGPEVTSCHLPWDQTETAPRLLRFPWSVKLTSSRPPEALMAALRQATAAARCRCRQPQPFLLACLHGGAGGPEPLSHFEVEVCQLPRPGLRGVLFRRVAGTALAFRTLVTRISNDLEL", "assay": "Inhibition of human MARK4 assessed as remaining activity at 10 uM in presence of ATP by radiometric kinase assay relative to control"}, "[16]": {"biological_target": "SRSF protein kinase 1 (Homo sapiens) (UniProt Q96SB4)", "sequence (Q96SB4 whole entry)": "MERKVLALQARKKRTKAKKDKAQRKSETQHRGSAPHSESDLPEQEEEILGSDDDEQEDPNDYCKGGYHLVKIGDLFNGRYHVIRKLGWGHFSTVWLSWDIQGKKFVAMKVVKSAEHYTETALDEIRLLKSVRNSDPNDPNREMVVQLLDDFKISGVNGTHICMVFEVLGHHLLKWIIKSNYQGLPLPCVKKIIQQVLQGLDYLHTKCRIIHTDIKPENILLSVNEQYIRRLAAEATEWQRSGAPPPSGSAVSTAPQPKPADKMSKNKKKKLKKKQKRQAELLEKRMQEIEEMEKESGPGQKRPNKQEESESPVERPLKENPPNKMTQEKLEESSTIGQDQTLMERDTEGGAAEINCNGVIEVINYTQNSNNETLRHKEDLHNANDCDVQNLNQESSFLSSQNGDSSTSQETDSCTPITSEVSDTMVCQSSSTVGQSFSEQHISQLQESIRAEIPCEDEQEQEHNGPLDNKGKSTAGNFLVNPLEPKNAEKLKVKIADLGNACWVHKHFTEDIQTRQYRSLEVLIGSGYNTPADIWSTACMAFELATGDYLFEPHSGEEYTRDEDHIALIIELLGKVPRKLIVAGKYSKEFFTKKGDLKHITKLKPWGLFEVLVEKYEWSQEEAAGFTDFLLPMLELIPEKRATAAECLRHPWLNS", "assay": "Inhibition of human SRPK1 assessed as remaining activity at 10 uM in presence of ATP by radiometric kinase assay relative to control"}, "[17]": {"biological_target": "Serine/threonine-protein kinase MARK1 (Homo sapiens) (UniProt Q9P0L2)", "sequence (Q9P0L2 whole entry, looked up)": "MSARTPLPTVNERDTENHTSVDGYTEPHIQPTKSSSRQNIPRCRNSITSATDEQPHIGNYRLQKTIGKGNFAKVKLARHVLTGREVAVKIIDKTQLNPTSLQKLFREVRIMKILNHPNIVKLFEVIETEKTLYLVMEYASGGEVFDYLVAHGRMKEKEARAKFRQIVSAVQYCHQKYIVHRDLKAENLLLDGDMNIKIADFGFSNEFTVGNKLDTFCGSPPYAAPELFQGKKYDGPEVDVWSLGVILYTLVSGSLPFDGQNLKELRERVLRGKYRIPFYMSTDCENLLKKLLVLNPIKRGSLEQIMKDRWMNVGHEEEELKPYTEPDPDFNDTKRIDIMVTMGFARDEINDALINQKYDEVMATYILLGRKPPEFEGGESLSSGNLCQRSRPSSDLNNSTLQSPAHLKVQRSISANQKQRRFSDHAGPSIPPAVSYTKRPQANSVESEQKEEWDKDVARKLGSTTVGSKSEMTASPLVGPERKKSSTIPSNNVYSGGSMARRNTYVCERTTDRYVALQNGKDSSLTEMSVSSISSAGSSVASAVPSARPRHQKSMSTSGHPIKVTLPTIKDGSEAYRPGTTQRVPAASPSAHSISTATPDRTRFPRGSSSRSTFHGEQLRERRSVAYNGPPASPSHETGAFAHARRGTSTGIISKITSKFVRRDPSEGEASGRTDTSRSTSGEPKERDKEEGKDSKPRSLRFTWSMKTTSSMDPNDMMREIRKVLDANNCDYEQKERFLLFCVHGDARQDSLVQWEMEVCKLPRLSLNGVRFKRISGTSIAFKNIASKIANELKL", "assay": "Inhibition of human MARK1 assessed as remaining activity at 10 uM in presence of ATP by radiometric kinase assay relative to control"}, "[18]": {"assay": "Toxicity in Emu-Myc driven transgenic mouse transplant model of B-cell lymphoma assessed as change in body temperature at 150 mg/kg, po administered for 9 days", "assay_type": "organism-based", "conditions": "in vivo, 216 h, time 9 day"}, "[19]": {"biological_target": "Vascular endothelial growth factor receptor 2 (Homo sapiens, UniProt P35968)", "assay": "Inhibition of VEGFR2 (unknown origin) by FRET based Z-LYTE kinase assay"}, "[20]": {"biological_target": "Tyrosine-protein kinase SYK (Homo sapiens) (UniProt P43405)", "assay": "Inhibition of human SYK assessed as remaining activity at 10 uM in presence of ATP by radiometric kinase assay relative to control"}, "Mus musculus": {"tested_on": "Mus musculus", "assay": "In vivo inhibition of CHK1 in CRTac:Ncr-Fox1 athymic mouse xenografted with human Calu-6 cells assessed as inhibition of CHK1 phosphorylation on S296 at 150 mg/kg, po in presence of gemcitabine and carboplatin by ELISA analysis", "assay_type": "functional, organism-based"}, "[21]": {"biological_target": "NUAK family SNF1-like kinase 1 (Homo sapiens) (UniProt O60285)", "assay": "Inhibition of human NUAK1 assessed as remaining activity at 10 uM in presence of ATP by radiometric kinase assay relative to control"}}, "note": "The source made the active and inactive calls. The calls are words filed in the database; no cut-off is given here.", "data": [{"smiles": "N#Cc1cnc(Nc2cc(NC[C@H]3CNCCO3)c(C(F)(F)F)cn2)cn1", "note": "[SRA-737]", "values": [{"measurement": "Activity", "setting": "HT-29 [1]", "result": "Active"}, {"measurement": "Cmax", "setting": "[2]", "result": 30.1, "unit": "µM"}, {"measurement": "Activity", "setting": "[3]", "result": 98, "unit": "%"}, {"measurement": "inhibition", "setting": "[4]", "result": 88, "unit": "%"}, {"measurement": "Activity", "setting": "[5]", "result": 54, "unit": "%"}, {"measurement": "Activity", "setting": "[6]", "result": 37, "unit": "%"}, {"measurement": "Activity", "setting": "[7]", "result": 96, "unit": "%"}, {"measurement": "Activity", "setting": "[8]", "result": 38, "unit": "%"}, {"measurement": "IC50", "setting": "[9]", "result": 711, "unit": "nM"}, {"measurement": "Activity", "setting": "[10]", "result": 70, "unit": "%"}, {"measurement": "Cmax", "setting": "[11]", "result": 1.62, "unit": "µM"}, {"measurement": "Activity", "setting": "[12]", "result": 44, "unit": "%"}, {"measurement": "IC50", "setting": "[13]", "result": 298, "unit": "nM"}, {"measurement": "Activity", "setting": "HT-29 [14]", "result": "Active"}, {"measurement": "Activity", "setting": "[15]", "result": 39, "unit": "%"}, {"measurement": "Activity", "setting": "[16]", "result": 82, "unit": "%"}, {"measurement": "Activity", "setting": "[17]", "result": 43, "unit": "%"}, {"measurement": "Activity", "setting": "[18]", "result": "Non-Toxic"}, {"measurement": "IC50", "setting": "[19]", "result": 2100, "unit": "nM"}, {"measurement": "Activity", "setting": "[20]", "result": 84, "unit": "%"}, {"measurement": "inhibition", "setting": "Mus musculus", "result": "Active"}, {"measurement": "Activity", "setting": "[21]", "result": 6, "unit": "%"}]}]}
